According to PMC3400539 (Journal of Computer-Aided Molecular Design, 2011):
Read-outs that look alike come from different tables or passages of the source.

Experiments:
[1] = system: BRCA1(BRCT) (six his-tagged, amino acids 1646–1859); details: cited from earlier work; for ΔGexp (binding free energy): Table 1; for ΔG (Exp): Table 2, brackets = error of the mean
[2] = system: BRCA1(BRCT) (six his-tagged, amino acids 1646–1859); assay: Isothermal titration calorimetry; type: binding
Summary of the method: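 His6-BRCA1 BRCT (aa 1646–1859) was expressed in E. coli BL21(DE3) RIL (1 mM IPTG), Ni-affinity purified, and dialysed into 50 mM KH2PO4 pH 7.2. Peptides were quantified by amino acid analysis, freeze-dried and redissolved in the same buffer. At 25°C, 100–900 µM peptide was titrated into 10–30 µM protein: 3 µL, then 29 × 10 µL, 3 min apart, 307 rpm. Peptide-into-buffer heats were subtracted and the data integrated.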

[3] = isothermal calorimetric data, ref [9]

Substance | ΔGexp (binding free energy) ([1]; T1–T4, ref [9]) | ΔG (Exp) ([1]; ref [9]) | other results
Ac-pSATF-CONH2 [Peptide T2] | -6.7 kcal/mol | −6.7 (0.3) kcal/mol | –
Ac-EPTF-CONH2 [Peptide T4] | No binding | no binding | binding to BRCA1(BRCT) found experimentally ([1]; in words, ref [9]): does not bind
Ac-Nap-pSPTF-CONH2 [Peptide P7] | – | – | ΔΔG, increase in binding affinity compared to T1 ([2]; P7 vs T1, ITC): 0.3 kcal/mol; ΔG (Exp) ([2]; Table 2, brackets = error of the mean, ITC, 25°C, 50 mM KH2PO4 pH = 7.2): −7.8 (0.1) kcal/mol
Ac-pSPAF-CONH2 [Peptide T3] | -5.9 kcal/mol | −5.9 (0.2) kcal/mol | loss in binding affinity caused by Thr→Ala mutation (vs T1) [1, 3]: 1.6 kcal/mol
Ac-pSPVF-CONH2 [Peptide T5] | – | – | ΔGexp (binding free energy) ([1]; T5, ref [18]): -7.8 kcal/mol; ΔG (Exp) ([1]; ref [18]): −7.8 (0.1) kcal/mol; enhancement of binding by Val mutation (vs T1) [1, 3]: 0.3 kcal/mol; binding affinity compared with T1 (in words) ([1]; isothermal calorimetric study, ref [18]): practically the same binding affinity
Ac-pSPTF-CONH2 [Peptide T1] | -7.5 kcal/mol | −7.5 (0.2) kcal/mol | –
